Test results: ChEMBL document CHEMBL5346868 (Eur J Med Chem, 2023)

How the values were obtained:
[1] = Cytotoxicity against african green monkey Vero E6 cells by MTS assay; type: toxicity, cell-based, Vero C1008; conditions: chlorocebus sabaeus
Outline: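 Cytotoxicity is measured on treated, uninfected Vero E6 cells in parallel with the antiviral assays, using a standard MTS assay. CC50 is the concentration causing a 50% adverse effect on host cells.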

Zika virus = test: Antiviral activity against ZIKV MR766 infected in african green monkey Vero E6 cells assessed as decline in virus induced cytopathogenicity measured after 5 days by MTS based microscopic analysis; type: functional, organism-based; conditions: MR766, Vero C1008, 120 h
Outline: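 Vero E6 cells (10^4/well) are seeded in MEM with 2% FCS and left to adhere overnight. Cells are then infected with ZIKV MR766 (passaged in C6/36 cells) and given 2-fold serial compound dilutions. After 5 days, CPE is scored by MTS and by microscopy of fixed, stained cells. EC50 is the 50% antiviral effect.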

[2] = Cytotoxicity against human RD cells by MTS assay; type: toxicity, cell-based
Outline: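 Treated, uninfected RD or HeLa cells are run alongside the matching enterovirus CPE assays, with viability read by MTS. CC50 is the concentration giving a 50% adverse effect on host cells.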

Enterovirus A71 [3] = test: Antiviral activity against human Enterovirus 71 BrCr infected in human RD cells assessed as reduction of virus induced cytopathic effect incubated for 3 days by MTS assay; type: functional, organism-based; conditions: Enterovirus A, 72 h
Outline: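 Confluent RD cells (EMEM, 10% heat-inactivated FBS) are infected with ~100 CCID50 of EV71 BrCr and treated with a compound dilution series. After 3 days at 37 °C, 5% CO2, residual viability is measured by MTS. EC50 is the concentration giving 50% antiviral effect, from at least 2–3 independent experiments.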

Enterovirus A71 [4] = test: Antiviral activity against human enterovirus 71 BrCr infected in human RD cells measured by colorometric based MTS/PMS method; type: functional, organism-based; conditions: Enterovirus A
Outline: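 EV71 BrCr in confluent RD cells (MEM, 10% heat-inactivated FBS) infected with ~100 CCID50 and given a compound dilution series. Incubation was 3 days at 37 °C, 5% CO2, with residual viability read by MTS. EC50 is the concentration giving 50% antiviral effect. Toxicity was run in parallel on treated uninfected cells. Values are means of ≥2 independent experiments.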

SARS-CoV-2 = test: Antiviral activity against SARS-CoV-2 BetaCoV/Belgium/GHB-03021/2020 infected in african green monkey Vero cells assessed as decline in virus induced cytopathogenicity measured after 4 days by argon laser scanning microscopic analysis; type: functional, organism-based; conditions: Severe acute respiratory syndrome coronavirus 2, BetaCoV/Belgium/GHB-03021/2020, Vero, 96 h
[5] = Selectivity index, ratio of CC50 for human RD cells to EC50 for antiviral activity against human Enterovirus 71; type: toxicity; conditions: read-out: Ratio CC50/EC50
Outline: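 SI is calculated as CC50 on uninfected RD cells divided by EC50 in the 3-day EV71 BrCr CPE-reduction MTS assay.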

Enterovirus A71 [6] = test: Antiviral activity against human enterovirus 71 87-2008; type: functional, organism-based; conditions: Enterovirus A
Enterovirus A71 [7] = test: Antiviral activity against human enterovirus 71; type: functional, organism-based; conditions: Enterovirus A

Compound	CC50 [1] [nM]	EC50 (Zika virus) [nM]	CC50 [2] [nM]	EC50 (Enterovirus A71 [3]) [nM]	EC50 (Enterovirus A71 [4]) [nM]	EC50 (SARS-CoV-2) [nM]	selectivity ratio [5]	EC50 (Enterovirus A71 [6]) [nM]	EC50 (Enterovirus A71 [7]) [nM]
OC[C@H]1O[C@@H](n2cnc3c(NCc4cccc(C(F)(F)F)c4)ncnc32)[C@H](O)[C@@H]1O	> 100000	> 100000	> 100000	36	68	> 100000	> 2770	–	–
CCC(CC)COC(=O)[C@H](C)N[P@](=O)(OC[C@H]1O[C@@](C#N)(c2ccc3c(N)ncnn23)[C@H](O)[C@@H]1O)Oc1ccccc1	> 10000	–	–	–	–	58	–	991	–
OC[C@H]1O[C@@H](n2cnc3c(NCc4ccccc4)ncnc32)[C@H](O)[C@@H]1O [N6-BENZYLADENOSINE]	–	–	–	–	–	–	–	–	280
